procasp7 counter = counter-screen: procaspase-7 (human) activation; hit rate 0.093% among 330,000; recombinant procaspase-7, Ac-DEVD-pNA absorbance 405 nm; D23A/D198A/D206A triple mutant, cannot self-cleave; scale: DMSO 0, 5 µM enzyme 100; activation, % at 8.5 µM; P55210;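 active means percent activation above the screen-wide mean plus 3 SD, cut at about 25% in these data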
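Detection: p-Nitroaniline absorbance at 405 nm, read at 0 and 120 min; system: Uncleavable procaspase-7 mutant enzyme; evaluation: % activation from two-timepoint absorbance difference, scaled to controls; times: 1 h enzyme–compound preincubation and 2 h substrate reaction, both 25 °C; buffer or medium: Zinc-free HEPES pH 7.4 with 300 mM NaCl, 0.01% Triton X-100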
IDE act = IDE (human) activation, cell-based. P14735. HEK cells, FAbeta-B cleavage, fluorescence polarization; 0% vehicle, 100% cell-free pure enzyme wells. activation, % at 5.96 µM. hit rate 0.073% among 340,000. AID 493087;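 active means activation above the mean of all tested compounds plus 3 SD, set per screening campaign, cut at about 17% in these data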
UBC13 polyUb = human UBC13 polyubiquitination inhibition | inhibition, % at 20 µM | AID 485273 | hit rate 0.47% among 330,000 | UBC13 polyubiquitin chain formation, TR-FRET | P61088; in the data active means inhibition above about 45%, passing the limit was not always enough
Target sequence (P61088 whole entry, looked up): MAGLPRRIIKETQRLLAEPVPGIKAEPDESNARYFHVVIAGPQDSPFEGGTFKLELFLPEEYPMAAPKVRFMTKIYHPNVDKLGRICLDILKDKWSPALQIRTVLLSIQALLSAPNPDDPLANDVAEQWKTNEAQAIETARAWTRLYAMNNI
proCasp3 act = activators of human procaspase-3 | P42574 | recombinant procaspase-3 D3A, Ac-DEVD-pNA absorbance 405 nm | activation, % at 8.5 µM | hit rate 0.11% among 330,000 | AID 463141;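 active means activation above the mean of all tested compounds plus 3 SD, cut at about 21% in these data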;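 further: 0% = DMSO alone and 100% = DMSO wells spiked with extra 5 µM PC-3 D3A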
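Technique: 405 nm absorbance of p-nitroaniline, reads at 0 and 120 min; Test system: Procaspase-3 D3A mutant; Incubation: 1 h enzyme-compound preincubation, then 2 h substrate reaction, 25 °C; Repeats: singlicate, each compound tested once; Benchmarks: low control DMSO wells, high control DMSO plus 5 µM PC-3 D3A.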
IDE cell inh = cellular human IDE inhibition. hit rate 0.41% among 320,000. AID 434962. inhibition, % at 5.59 µM. P14735. HEK cells, FAbetaB cleavage, fluorescence polarization;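 active means percent inhibition above the average of all tested compounds plus 3 SD, set per screening campaign, cut at about 16% in these data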;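 further: IDE supplied by intact live HEK cells; FP after avidin binding of uncleaved biotin substrate so inhibition keeps polarization high; 0% = DMSO wells and 100% = 60 µM reference IDE inhibitor Ii1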
PHOSPHO1 inh = inhibitors of human PHOSPHO1 phosphatase; Q8TCT1; recombinant PHOSPHO1, absorbance phosphatase assay; inhibition, % at 13.3 µM; hit rate 1.1% among 290,000; in the data active means inhibition above about 60%
Target sequence (Q8TCT1 whole entry, looked up): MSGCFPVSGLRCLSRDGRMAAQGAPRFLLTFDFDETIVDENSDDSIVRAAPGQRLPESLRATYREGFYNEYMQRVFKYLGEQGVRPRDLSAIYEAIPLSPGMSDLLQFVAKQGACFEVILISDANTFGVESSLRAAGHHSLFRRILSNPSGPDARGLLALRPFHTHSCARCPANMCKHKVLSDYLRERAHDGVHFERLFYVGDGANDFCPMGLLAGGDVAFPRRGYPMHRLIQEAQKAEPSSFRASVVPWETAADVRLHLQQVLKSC
IDE inh confirm = cellular human IDE inhibition, confirmation; shares compounds with IDE cell inh; HEK cells, FAbetaB cleavage, fluorescence polarization; inhibition, % at 5.59 µM; hit rate 51% among 1,200;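 active means mean inhibition across triplicate wells above the cutoff set by the earlier primary insulin-degrading enzyme screen, cut at about 16% in these data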;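 further: 0% = DMSO wells and 100% = 60 µM reference IDE inhibitor Ii1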
HEK293 tox = counter-screen for IDE inhibitors: cytotoxicity in HEK cells. shares compounds with IDE cell inh. HEK293 cytotoxicity, ATP luminescence. inhibition, % at 5.59 µM. hit rate 28% among 1,200; in the data active means inhibition above about 22%;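 further: 0% = vehicle wells and 100% = reference cytotoxic drug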
FP fluor counter = fluorescence interference counter-screen for IDE inhibitors. shares compounds with IDE cell inh. FP counterscreen for fluorescent artifacts, IDE probe project. IC50, µM. 30 tested, under 10 active; call rule not given here
* marks the source's active call; other numbers are inactive results. Sampled rows, rich in hits. Any-hit rate of the full collection: about 1.9%.

COc1ccccc1Nc1ccc(NC(=O)c2cccc([N+](=O)[O-])c2C)cc1 was read as procasp7 counter -7, IDE act 0, UBC13 polyUb -8, proCasp3 act 5, IDE cell inh 17*, PHOSPHO1 inh 11, IDE inh confirm 5 and HEK293 tox 39*.
`Cc1nc(SCc2nc3ccc([N+](=O)[O-])cc3[nH]2)c2oc3ccccc3c2n1` gave procasp7 counter -11, IDE act 3, UBC13 polyUb -25, proCasp3 act -14 and IDE cell inh 0.
`CCCCn1c(N)c(N(CC)C(=O)c2cnc(C)cn2)c(=O)[nH]c1=O` gave procasp7 counter 9, IDE act 4, UBC13 polyUb 1, proCasp3 act 5 and IDE cell inh 0.
For Cc1ccc(C)c(C(=O)COC(=O)c2n[nH]c3ccccc23)c1 the results were procasp7 counter 11, IDE act 0, UBC13 polyUb 2, proCasp3 act 1 and IDE cell inh 9.
Screening CN(C)CCNC(=O)/C(=C/c1ccc(-c2ccc(Cl)cc2)o1)NC(=O)c1ccccc1 returned procasp7 counter 1, IDE act 1, proCasp3 act -5, IDE cell inh 2 and PHOSPHO1 inh -19.
COc1cc(/C=C2\SC(=S)N(NS(=O)(=O)c3ccccc3)C2=O)ccc1O was read as procasp7 counter 0, IDE act -103, UBC13 polyUb -94, proCasp3 act -21, IDE cell inh 74*, PHOSPHO1 inh 4, IDE inh confirm 161* and HEK293 tox 7.
Screening Cc1ccc2c(c1)[nH]c1c(N3CCN(Cc4ccccc4)CC3)ncnc12 returned procasp7 counter 8, IDE act -15, UBC13 polyUb 11, proCasp3 act -5, IDE cell inh 13 and PHOSPHO1 inh 21.
Screening CCCCON1C(=O)c2cccc3cccc(c23)C1=O returned procasp7 counter -4, IDE act 5, UBC13 polyUb 10, proCasp3 act -10, IDE cell inh -3 and PHOSPHO1 inh 49.
For CCC[n+]1c2ccccc2cc2ccccc21 the results were procasp7 counter -20, IDE act -4, UBC13 polyUb 4, proCasp3 act -21, IDE cell inh 12 and PHOSPHO1 inh 14.
CC[C@@H](C)[C@@H]1CN([C@@H](C)CN2CCC[C@H]2CN2C(N)=NC[C@H]2CC(C)C)C(=N)N1CCCC1CCCC1 was read as procasp7 counter 12, IDE act 3, UBC13 polyUb 44, proCasp3 act 0 and IDE cell inh 7.
For O=C(CN1C(=O)S/C(=C\c2cc(Cl)c(O)c(Cl)c2)C1=O)Nc1ccccc1 the results were procasp7 counter -6, IDE act -26, proCasp3 act -3, IDE cell inh 21*, PHOSPHO1 inh 10, IDE inh confirm 23* and HEK293 tox 6.
Screening O=C(NC(=S)NNC(=O)c1ccc(Cl)cc1Cl)c1cccnc1 returned procasp7 counter -4, IDE act 1, UBC13 polyUb inconclusive, proCasp3 act -14, IDE cell inh 8 and PHOSPHO1 inh -9.
Screening Cc1ccc2c(c1)CCCN2S(=O)(=O)c1cccc(C(=O)Nc2ccccc2C(=O)O)c1 returned procasp7 counter -1, IDE act -83, UBC13 polyUb -19, proCasp3 act 0, IDE cell inh 41*, PHOSPHO1 inh 35, IDE inh confirm 23* and HEK293 tox 26*.
For CCCCCCCC(=O)Nc1cc(C(=O)NCCC)ccc1N1CCC2(CC1)CC(c1ccccc1)=NO2 the results were procasp7 counter 1, IDE act 1, UBC13 polyUb -40, proCasp3 act 4, IDE cell inh -5 and PHOSPHO1 inh -2.

Compound activity deposited in PubChem BioAssay by several laboratories.
